The target of data set [1] is Tyrosine-protein kinase BTK (Homo sapiens) (UniProt Q06187). As to the kind of experiment: Inhibition of BTK (unknown origin) at 1 uM by proQinase-based assay relative to control.
A short description of data set [2]: Stability in mouse plasma assessed as compound remaining at 5 uM after 1 hr by LC/MS analysis. The settings on record: read-out: Stability. The data set is classed as ADME, cell-free. In outline:
(§1)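 Compound at 5 µM incubated 1 h at 37 °C in human or mouse plasma; percentage remaining quantified by LC/MS.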

Data set [3] addresses T1, Dual specificity mitogen-activated protein kinase kinase 7 (Mus musculus) (UniProt Q8CE90).
T1 sequence (whole entry): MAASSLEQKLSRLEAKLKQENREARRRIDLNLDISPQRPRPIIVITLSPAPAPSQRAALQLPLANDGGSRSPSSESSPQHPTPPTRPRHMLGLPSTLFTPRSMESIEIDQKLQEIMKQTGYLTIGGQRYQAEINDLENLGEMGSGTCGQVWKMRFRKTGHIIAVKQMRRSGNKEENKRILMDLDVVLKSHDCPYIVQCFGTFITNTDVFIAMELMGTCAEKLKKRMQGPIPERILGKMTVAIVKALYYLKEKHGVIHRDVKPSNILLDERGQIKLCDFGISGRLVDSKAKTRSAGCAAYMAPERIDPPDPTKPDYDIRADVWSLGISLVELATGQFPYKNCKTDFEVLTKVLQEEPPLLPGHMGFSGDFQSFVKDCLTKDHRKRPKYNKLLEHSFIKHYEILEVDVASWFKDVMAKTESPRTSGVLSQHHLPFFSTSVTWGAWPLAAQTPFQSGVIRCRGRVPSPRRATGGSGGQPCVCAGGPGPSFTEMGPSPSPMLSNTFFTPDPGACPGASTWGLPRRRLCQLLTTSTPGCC
Put plainly: Inhibition of MKK7 in mouse DRG cells assessed as reduction in cJUN phosphorylation at 1 uM after 2 hrs by Western blot analysis. The data set is classed as cell-based. A digest of the protocol:
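Dissociated DRG neurons plated on laminin for 3 h, medium replaced, compound added for a further 2 h. Neurons lysed in RIPA buffer with phosphatase inhibitors. Western blots probed for phospho-cJun, cJun, phospho-JNK and JNK.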
(A western blot detects proteins with antibodies after separation by electrophoresis.)

The next data set is described as follows: in vitro. The settings on record: mouse, liver microsomes.
The nature of data set [4]: Apparent permeability across apical to basolateral side in MDCK2-MDR1 cells at 10 uM after 2 hrs by transwell membrane based assay. To be noted: dog, MDCK-MDR1. The data set is classed as ADME, cell-based, Canis lupus familiaris. A digest of the protocol: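 Compound at 10 µM in HBSS added to apical or basolateral side of MDCKII-MDR1 monolayer, 2 h at 37 °C. Both sides quantified by LC-MS/MS; Papp A–B or B–A from receiver concentration and volume, time, membrane area and initial donor concentration.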

Data set [5] in a line: Kinetic solubility of the compound in Hepes buffer at pH 7.4 after 90 mins. In kind it is physicochemical. The settings on record: read-out: Kinetic_solubility. A digest of the protocol: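 Compound diluted from 10 mM DMSO stock to 500 µM final in 50 mM Hepes, pH 7.4, shaken 90 min at room temperature. Filtered through 0.2 µm PVDF, then OD scanned 250–500 nm in 10 nm steps. Solubility taken from AUC, normalized to a dilution in acetonitrile.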

For data set [6], the target named is Ribosomal protein S6 kinase (Homo sapiens) (UniProt P51812+Q9UBS0+O75676+Q15349+O75582+P23443+Q9UK32+Q15418). Put plainly: Inhibition of SK6 (unknown origin) at 1 uM by proQinase-based assay relative to control. The data set is classed as protein assay.
Data set [7] in a line: Inhibition of N-terminal His-tagged MKK7 beta1 S273D/T275D double mutant (unknown origin) expressed in insect cells using JNK1 K55M mutant as substrate by ADP-Glo assay. On the set-up: species or system Homo sapiens. In outline: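 ADP-Glo luminescence run per supplier protocol. Kinase: MKK7 beta1 (aa 1-462, TEV-cleavable N-terminal His6 tag, S273D/T275D) expressed in Sf9 insect cells, used at 20 nM. Substrate: JNK1 K55M at 5 µM. Compound dispensed acoustically; read on plate reader.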
In general terms: ADP-Glo turns the ADP formed in a reaction into a luminescent signal.

The target of data set [8] is T2, Dual specificity mitogen-activated protein kinase kinase 7 (Homo sapiens) (UniProt O14733).
T2 sequence (whole entry): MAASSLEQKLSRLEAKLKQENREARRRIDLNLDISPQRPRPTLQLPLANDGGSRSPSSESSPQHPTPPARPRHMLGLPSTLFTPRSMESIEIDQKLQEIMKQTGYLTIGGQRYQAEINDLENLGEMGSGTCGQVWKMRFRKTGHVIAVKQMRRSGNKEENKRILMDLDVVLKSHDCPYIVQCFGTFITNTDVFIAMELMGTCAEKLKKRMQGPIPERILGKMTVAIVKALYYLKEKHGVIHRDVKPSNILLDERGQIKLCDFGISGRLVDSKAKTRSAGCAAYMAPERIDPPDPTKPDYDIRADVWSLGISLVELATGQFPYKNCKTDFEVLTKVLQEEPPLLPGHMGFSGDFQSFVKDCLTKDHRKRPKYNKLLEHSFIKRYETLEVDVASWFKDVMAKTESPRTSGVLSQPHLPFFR
As to the kind of experiment: Covalent binding affinity to MKK7 (unknown origin) assessed as formation of covalent bond with Cys218 residues by MS/MS analysis. A digest of the protocol: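 Protein at 1 mg/mL incubated with 2-fold molar excess of compound, 30 min on ice, then denatured and run on 15% SDS gel. Band excised, reduced with 50 mM DTT (1 h, 37 °C), alkylated with 55 mM iodoacetamide (1 h, 20 °C), digested with 0.1 mg/mL trypsin 20 h at 30 °C, acidified with TFA. Analysed by ion-trap MS/MS.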

For data set [9], the target named is T3, Tyrosine-protein kinase ITK/TSK (Homo sapiens) (UniProt Q08881).
T3 sequence (whole entry): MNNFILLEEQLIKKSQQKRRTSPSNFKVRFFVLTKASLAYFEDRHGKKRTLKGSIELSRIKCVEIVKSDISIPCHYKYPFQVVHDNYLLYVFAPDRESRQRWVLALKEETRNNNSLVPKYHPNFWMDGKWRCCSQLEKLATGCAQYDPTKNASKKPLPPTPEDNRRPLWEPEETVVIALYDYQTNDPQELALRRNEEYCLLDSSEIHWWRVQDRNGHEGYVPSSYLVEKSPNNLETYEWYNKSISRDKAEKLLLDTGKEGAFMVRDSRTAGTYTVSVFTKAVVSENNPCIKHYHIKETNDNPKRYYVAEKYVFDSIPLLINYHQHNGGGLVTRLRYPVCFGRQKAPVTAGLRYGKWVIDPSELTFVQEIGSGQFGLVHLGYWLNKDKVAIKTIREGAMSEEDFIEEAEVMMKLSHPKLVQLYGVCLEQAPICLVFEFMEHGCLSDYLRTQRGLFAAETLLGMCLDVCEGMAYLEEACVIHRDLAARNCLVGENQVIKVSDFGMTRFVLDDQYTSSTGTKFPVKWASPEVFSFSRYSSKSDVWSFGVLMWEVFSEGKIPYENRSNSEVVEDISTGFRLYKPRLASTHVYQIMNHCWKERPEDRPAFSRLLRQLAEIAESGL
Put plainly: Inhibition of ITK (unknown origin) at 1 uM by proQinase-based assay relative to control.

Data set [10] can be described thus: Stability in human plasma assessed as compound remaining at 5 uM after 1 hr by LC/MS analysis. The data set is classed as ADME, cell-free. The settings on record: read-out: Stability. In outline:
as §1

Data set [11] deals with Serine/threonine-protein kinase mTOR (Homo sapiens) (UniProt P42345). Put plainly: Inhibition of mTOR (unknown origin) at 1 uM by proQinase-based assay relative to control.

The structures appear in SMILES notation. In brackets after ≈: the same amount, converted by molar mass. Activity calls are given as the source filed them. The calls are words filed in the database; no cut-off is given here.

Sequence of Tyrosine-protein kinase BTK (Homo sapiens) (Q06187 whole entry): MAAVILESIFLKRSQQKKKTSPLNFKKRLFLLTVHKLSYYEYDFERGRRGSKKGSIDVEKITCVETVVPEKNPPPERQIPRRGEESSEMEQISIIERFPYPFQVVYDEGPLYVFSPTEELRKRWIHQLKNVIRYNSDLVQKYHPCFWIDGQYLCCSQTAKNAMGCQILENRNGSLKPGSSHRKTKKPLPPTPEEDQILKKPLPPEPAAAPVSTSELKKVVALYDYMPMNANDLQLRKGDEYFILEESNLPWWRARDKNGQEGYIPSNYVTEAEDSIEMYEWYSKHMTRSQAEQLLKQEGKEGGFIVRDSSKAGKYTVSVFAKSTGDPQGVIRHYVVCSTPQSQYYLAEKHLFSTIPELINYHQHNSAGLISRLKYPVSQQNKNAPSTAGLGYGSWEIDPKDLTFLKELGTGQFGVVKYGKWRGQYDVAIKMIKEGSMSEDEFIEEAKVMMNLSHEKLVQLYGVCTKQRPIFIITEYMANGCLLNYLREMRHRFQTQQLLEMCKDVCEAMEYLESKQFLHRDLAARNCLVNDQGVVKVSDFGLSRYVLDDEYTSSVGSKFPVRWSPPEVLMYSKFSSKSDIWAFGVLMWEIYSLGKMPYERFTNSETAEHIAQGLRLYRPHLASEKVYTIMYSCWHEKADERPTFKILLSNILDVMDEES

For orientation: inhibition means the relative decrease from the control value, in per cent. The term microsomal CLint denotes the capacity of the preparation to metabolise the compound, expressed as a volume cleared per time. A higher microsomal CLint goes with rapid turnover. A word on the Papp A→B: it is how fast a substance crosses the layer from the apical side. In general, IC50 refers to the concentration needed to halve the response being measured. On to `C=CC(=O)N1CCC[C@@H](n2nc(-c3cn(-c4ccc(C(C)=O)cc4)nn3)c3c(N)ncnc32)C1`, for which the inhibition in [1], in [6], in [9] and in data set [11] was greater than 50% in each case. Further, the results for the remaining at 1 h, 5 µM in [2] and in data set [10] were 70.4% and greater than 99%, respectively. In addition, in data set [3], the inhibition entry is “Active”. In “in vitro”, this molecule had a microsomal CLint at 1 h, 3 µM of 124 µL/min/mg. Besides, in data set [4], the apical-to-basolateral permeability (Papp A→B) at 2 h, 10 µM was 9 ×10⁻⁶ cm/s. Besides, the solubility kinetic at 1.5 h in data set [5] came to 8 µM (≈ 3.66 µg/mL). Inhibition in data set [7] was half-maximal at 10 nM (IC50). Further, the outcome in [8] was Active.

(Values after ChEMBL document CHEMBL4480410, “Targeting the MKK7-JNK (Mitogen-Activated Protein Kinase Kinase 7-c-Jun N-Terminal Kinase) Pathway with Covalent Inhibitors” (J Med Chem, 2019).)
